{"data": "Measured values gathered from unrelated publications", "target": "Serine/threonine-protein kinase Nek3 (NEK3, Homo sapiens, UniProt P51956)", "Sequence (P51956 1-506, as in one of the studies)": "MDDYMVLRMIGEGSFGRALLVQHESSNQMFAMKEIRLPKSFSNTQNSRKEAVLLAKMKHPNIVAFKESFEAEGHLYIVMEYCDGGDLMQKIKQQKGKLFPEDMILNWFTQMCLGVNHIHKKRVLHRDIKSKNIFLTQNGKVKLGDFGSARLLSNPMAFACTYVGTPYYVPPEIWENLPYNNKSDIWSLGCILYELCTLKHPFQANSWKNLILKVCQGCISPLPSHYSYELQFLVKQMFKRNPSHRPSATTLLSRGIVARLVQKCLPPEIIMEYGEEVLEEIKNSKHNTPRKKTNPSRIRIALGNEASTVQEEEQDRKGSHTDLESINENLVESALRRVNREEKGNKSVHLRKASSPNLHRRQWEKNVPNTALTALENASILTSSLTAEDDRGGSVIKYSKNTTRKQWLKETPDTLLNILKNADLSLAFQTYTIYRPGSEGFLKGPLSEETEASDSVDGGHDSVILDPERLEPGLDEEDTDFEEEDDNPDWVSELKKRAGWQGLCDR"}
{"SMILES": "CCN(CC)CCNC(=O)c1c(C)[nH]c(/C=C2\\C(=O)Nc3ccc(F)cc32)c1C", "test": "cell-free assay", "conditions": "0.5 µM", "measurement": "remaining signal", "result": "91.6%"}
{"SMILES": "Cn1nc(C(=O)NCc2ccc(C(=O)O)cc2)cc1-c1ccc2[nH]ccc2c1", "test": "cell-free assay, competition with immobilised ligand", "conditions": "0.1 µM", "measurement": "remaining binding", "result": "100%"}
{"SMILES": "CCCOc1ccc(OC)c(F)c1C(=O)c1ccc(C(=O)N[C@@H]2CNC[C@H]2NC(=O)c2ccc3[nH]ncc3c2)cc1", "test": "enzyme activity, inhibitor", "conditions": "10 µM", "measurement": "remaining activity", "result": "101%"}
{"SMILES": "COc1cccc2c(NCc3ccccc3)nc(-n3c(N)nc4ccccc43)nc12", "test": "target engagement in cells, inhibitor, chemoproteomics", "conditions": "20 mM", "measurement": "inhibition", "result": "2.9%"}
{"SMILES": "CS(=O)(=O)N1CCCC(NC(=O)[C@H](CCC2CCCCC2)NC(=O)c2ccc(CNC(=O)c3cnc4ccccn34)cc2)C1 (stereo partly drawn)", "test": "cell-free assay, competition with immobilised ligand", "conditions": "0.1 µM", "measurement": "remaining binding", "result": "100%"}
{"SMILES": "O=C1NC(=O)c2cc(Nc3ccc(F)cc3)c(Nc3ccc(F)cc3)cc21", "test": "cell-free assay", "conditions": "0.5 µM", "measurement": "remaining signal", "result": "99.1%"}
{"SMILES": "CC(C)(C)c1nc(-c2cccc(NS(=O)(=O)c3c(F)cccc3F)c2F)c(-c2ccnc(N)n2)s1", "test": "enzyme activity, inhibitor, radiometric", "conditions": "1 µM", "measurement": "remaining activity", "result": "85%"}
{"SMILES": "Cn1cnc(Br)c1C1=CN(c2ncnc3[nH]cnc23)CCS1", "test": "enzyme activity, inhibitor, radiometric", "conditions": "50 nM", "measurement": "inhibition", "result": "14.7%"}
{"SMILES": "CCCS(=O)(=O)Nc1ccc(F)c(C(=O)c2c[nH]c3ncc(-c4ccc(Cl)cc4)cc23)c1F", "test": "enzyme activity, inhibitor", "conditions": "1 µM", "measurement": "inhibition", "result": "< 10%"}
{"SMILES": "Nc1c(C(=O)NCc2ccc(C(=O)NCCCC3CCCCC3)cc2)cnn1-c1ccccc1", "test": "cell-free assay, competition with immobilised ligand", "conditions": "0.1 µM", "measurement": "remaining binding", "result": "100%"}
{"SMILES": "O=C(Nc1cnn(-c2csc(C(=O)NC3COC3)c2)c1)Nc1ccccc1Cl", "test": "enzyme activity, inhibitor", "conditions": "5 µM", "measurement": "remaining activity", "result": "103%"}
{"SMILES": "C[C@H](c1ccnc(Nc2nc3ccc(-c4cc(N(C)C)ncn4)cc3[nH]2)c1)N1CCN(C(=O)CC(F)(F)F)CC1", "test": "cell-free assay, competition with immobilised ligand", "conditions": "0.1 µM", "measurement": "remaining binding", "result": "100%"}
{"SMILES": "O=C(Nc1cnn(-c2csc(C(=O)NC3COC3)c2)c1)Nc1c(F)cccc1Cl", "test": "enzyme activity, inhibitor", "conditions": "5 µM", "measurement": "remaining activity", "result": "87.2%"}
{"SMILES": "Cc1ccc(NC(=O)c2ccc(C)c(C(F)(F)F)c2)cc1C#Cc1nn(C2CCC(O)CC2)c2ncnc(N)c12 (stereo not drawn)", "test": "cell-free assay", "conditions": "10 µM", "measurement": "remaining signal", "result": "102%"}
{"SMILES": "CNC(=O)c1cc(Oc2ccc(NC(=O)Nc3ccc(Cl)c(C(F)(F)F)c3)cc2)ccn1", "test": "cell-free assay", "conditions": "0.5 µM", "measurement": "remaining signal", "result": "97.2%"}
{"SMILES": "CCCCNc1ncc2c(-c3ccc(F)cc3)nn(C[C@H]3CC[C@H](N)CC3)c2n1", "test": "target engagement in cells, inhibitor, chemoproteomics", "conditions": "20 mM", "measurement": "inhibition", "result": "10.1%"}
{"SMILES": "CNCc1ccccc1-c1csc([C@@H](C)Nc2nc(C)nc3cc(OC)c(OC)cc23)c1", "test": "cell-free assay, competition with immobilised ligand", "conditions": "1 µM", "measurement": "remaining binding", "result": "100%"}
{"SMILES": "Cc1cc(NC(=O)c2cccc3cc(-c4cccc5[nH]nc(N)c45)ccc23)ccc1F", "test": "enzyme activity, inhibitor", "conditions": "0.1 µM", "measurement": "activity vs control", "result": "83%"}
